How the values were obtained:
Histone deacetylase 1 = Histone deacetylase 1 (Homo sapiens, UniProt Q13547); test: Inhibition of human HDAC1 expressed in 293T cells using Ac-KGLGK(Ac)-MCA as substrate incubated for 30 mins in presence of 0.1 mM DTT by fluorescence plate reader assay; design: species or system HEK293T
[1] = biological target: T1, Protein deacetylase HDAC6 (Mus musculus, UniProt Q9Z2V5); test: Inhibition of mouse HDAC6 expressed in 293T cells using Ac-KGLGK(Ac)-MCA as substrate incubated for 30 mins in presence of 0.1 mM DTT by fluorescence plate reader assay; design: species or system HEK293T
T1 sequence (Q9Z2V5 whole entry): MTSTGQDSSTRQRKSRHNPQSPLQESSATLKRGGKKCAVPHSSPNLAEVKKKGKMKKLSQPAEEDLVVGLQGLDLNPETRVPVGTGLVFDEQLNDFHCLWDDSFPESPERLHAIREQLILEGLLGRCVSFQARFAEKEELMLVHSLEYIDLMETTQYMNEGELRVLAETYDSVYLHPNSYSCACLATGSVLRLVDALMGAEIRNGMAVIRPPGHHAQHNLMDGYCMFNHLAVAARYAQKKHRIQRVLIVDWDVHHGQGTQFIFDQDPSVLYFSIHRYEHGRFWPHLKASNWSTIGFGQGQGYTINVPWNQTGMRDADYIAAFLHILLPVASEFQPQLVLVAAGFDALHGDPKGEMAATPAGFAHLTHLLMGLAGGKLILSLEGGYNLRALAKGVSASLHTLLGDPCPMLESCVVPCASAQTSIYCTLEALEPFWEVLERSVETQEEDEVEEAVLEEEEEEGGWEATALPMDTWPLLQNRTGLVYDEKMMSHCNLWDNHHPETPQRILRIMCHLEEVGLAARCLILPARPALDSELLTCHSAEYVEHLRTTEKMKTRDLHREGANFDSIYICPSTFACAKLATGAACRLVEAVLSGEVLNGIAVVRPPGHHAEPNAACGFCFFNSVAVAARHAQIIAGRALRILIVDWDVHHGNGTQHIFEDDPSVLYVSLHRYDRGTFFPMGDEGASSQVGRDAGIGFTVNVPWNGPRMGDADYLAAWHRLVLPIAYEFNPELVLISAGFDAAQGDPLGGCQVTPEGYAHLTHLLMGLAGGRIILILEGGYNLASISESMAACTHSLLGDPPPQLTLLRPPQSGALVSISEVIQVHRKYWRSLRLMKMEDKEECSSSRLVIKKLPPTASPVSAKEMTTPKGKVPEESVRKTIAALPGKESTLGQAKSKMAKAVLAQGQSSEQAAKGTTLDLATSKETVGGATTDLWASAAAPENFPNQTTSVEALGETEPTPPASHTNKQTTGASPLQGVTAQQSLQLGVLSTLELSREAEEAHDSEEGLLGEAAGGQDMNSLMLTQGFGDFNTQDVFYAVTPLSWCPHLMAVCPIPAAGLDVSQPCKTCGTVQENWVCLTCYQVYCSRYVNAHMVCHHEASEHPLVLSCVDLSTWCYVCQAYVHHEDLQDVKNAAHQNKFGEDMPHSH
In short: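 HDAC enzyme assay run in the presence of 0.1 mM dithiothreitol (DTT); IC₅₀ determined.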

[2] = Selectivity index, ratio of IC50 for mouse HDAC6 expressed in 293T cells to IC50 for human HDAC1 expressed in 293T cells using Ac-KGLGK(Ac)-MCA as substrate incubated for 30 mins in presence of 0.1 mM DTT by fluorescence plate reader assay; conditions: 0.5 h
In short: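 Ratio of HDAC6 IC₅₀ to HDAC1 IC₅₀, taken as selectivity for class I HDAC1 over class II HDAC6. Both enzyme assays were run in the presence of 0.1 mM DTT.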

[3] = Growth inhibition of human HBC4 cells measured after 48 hrs by sulforhodamine B assay; assay type: functional
In short: (§1)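 Panel of 39 human cancer cell lines tested at the Japanese Foundation for Cancer Research. Five concentrations per compound, spanning 10⁻¹¹–10⁻⁷ M, 10⁻¹⁰–10⁻⁶ M or 10⁻⁸–10⁻⁴ M, were used to build dose-response curves. GI₅₀ is the concentration giving 50% growth inhibition relative to control.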

[4] = Growth inhibition of human BSY1 cells measured after 48 hrs by sulforhodamine B assay; assay type: functional; conditions: BSY-1; in short: as §1
[5] = Growth inhibition of human HBC5 cells measured after 48 hrs by sulforhodamine B assay; assay type: functional; in short: as §1
MCF7 = test: Growth inhibition of human MCF7 cells measured after 48 hrs by sulforhodamine B assay; assay type: functional; in short: as §1
MDA-MB-231 = test: Growth inhibition of human MDA-MB-231 cells measured after 48 hrs by sulforhodamine B assay; assay type: functional; in short: as §1
U-251 = test: Growth inhibition of human U-251 cells measured after 48 hrs by sulforhodamine B assay; assay type: functional; in short: as §1
SF-268 = test: Growth inhibition of human SF-268 cells measured after 48 hrs by sulforhodamine B assay; assay type: functional; in short: as §1
SF-295 = test: Growth inhibition of human SF-295 cells measured after 48 hrs by sulforhodamine B assay; assay type: functional; in short: as §1
SF-539 = test: Growth inhibition of human SF-539 cells measured after 48 hrs by sulforhodamine B assay; assay type: functional; in short: as §1
SNB-75 = test: Growth inhibition of human SNB-75 cells measured after 48 hrs by sulforhodamine B assay; assay type: functional; in short: as §1
SNB-78 = test: Growth inhibition of human SNB-78 cells measured after 48 hrs by sulforhodamine B assay; assay type: functional; in short: as §1
HCC 2998 = test: Growth inhibition of human HCC 2998 cells measured after 48 hrs by sulforhodamine B assay; assay type: functional; in short: as §1
KM12 = test: Growth inhibition of human KM12 cells measured after 48 hrs by sulforhodamine B assay; assay type: functional; in short: as §1
HT-29 = test: Growth inhibition of human HT-29 cells measured after 48 hrs by sulforhodamine B assay; assay type: functional; in short: as §1
HCT-15 = test: Growth inhibition of human HCT-15 cells measured after 48 hrs by sulforhodamine B assay; assay type: functional; in short: as §1
HCT-116 = test: Growth inhibition of human HCT-116 cells measured after 48 hrs by sulforhodamine B assay; assay type: functional; in short: as §1
NCI-H23 = test: Growth inhibition of human NCI-H23 cells measured after 48 hrs by sulforhodamine B assay; assay type: functional; in short: as §1
NCI-H226 = test: Growth inhibition of human NCI-H226 cells measured after 48 hrs by sulforhodamine B assay; assay type: functional; in short: as §1
NCI-H522 = test: Growth inhibition of human NCI-H522 cells measured after 48 hrs by sulforhodamine B assay; assay type: functional; in short: as §1
NCI-H460 = test: Growth inhibition of human NCI-H460 cells measured after 48 hrs by sulforhodamine B assay; assay type: functional; in short: as §1
A549 = test: Growth inhibition of human A549 cells measured after 48 hrs by sulforhodamine B assay; assay type: functional; in short: as §1
DMS-273 = test: Growth inhibition of human DMS-273 cells measured after 48 hrs by sulforhodamine B assay; assay type: functional; in short: as §1
DMS-114 = test: Growth inhibition of human DMS-114 cells measured after 48 hrs by sulforhodamine B assay; assay type: functional; in short: as §1
LOX IMVI = test: Growth inhibition of human LOX IMVI cells measured after 48 hrs by sulforhodamine B assay; assay type: functional; in short: as §1
OVCAR-3 = test: Growth inhibition of human OVCAR-3 cells measured after 48 hrs by sulforhodamine B assay; assay type: functional; in short: as §1
OVCAR-4 = test: Growth inhibition of human OVCAR-4 cells measured after 48 hrs by sulforhodamine B assay; assay type: functional; in short: as §1
OVCAR-5 = test: Growth inhibition of human OVCAR-5 cells measured after 48 hrs by sulforhodamine B assay; assay type: functional; in short: as §1
OVCAR-8 = test: Growth inhibition of human OVCAR-8 cells measured after 48 hrs by sulforhodamine B assay; assay type: functional; in short: as §1
SK-OV-3 = test: Growth inhibition of human SK-OV-3 cells measured after 48 hrs by sulforhodamine B assay; assay type: functional; in short: as §1
RXF 631 = test: Growth inhibition of human RXF 631 cells measured after 48 hrs by sulforhodamine B assay; assay type: functional; in short: as §1
ACHN = test: Growth inhibition of human ACHN cells measured after 48 hrs by sulforhodamine B assay; assay type: functional; in short: as §1
St-4 = test: Growth inhibition of human St-4 cells measured after 48 hrs by sulforhodamine B assay; assay type: functional; in short: as §1
MKN-1 = test: Growth inhibition of human MKN-1 cells measured after 48 hrs by sulforhodamine B assay; assay type: functional; in short: as §1
MKN-7 = test: Growth inhibition of human MKN-7 cells measured after 48 hrs by sulforhodamine B assay; assay type: functional; in short: as §1
MKN-28 = test: Growth inhibition of human MKN-28 cells measured after 48 hrs by sulforhodamine B assay; assay type: functional; in short: as §1
MKN-45 = test: Growth inhibition of human MKN-45 cells measured after 48 hrs by sulforhodamine B assay; assay type: functional; in short: as §1
MKN-74 = test: Growth inhibition of human MKN-74 cells measured after 48 hrs by sulforhodamine B assay; assay type: functional; in short: as §1
DU-145 = test: Growth inhibition of human DU-145 cells measured after 48 hrs by sulforhodamine B assay; assay type: functional; in short: as §1
PC-3 = test: Growth inhibition of human PC-3 cells measured after 48 hrs by sulforhodamine B assay; assay type: functional; in short: as §1

Sequence of Histone deacetylase 1 (Q13547 whole entry): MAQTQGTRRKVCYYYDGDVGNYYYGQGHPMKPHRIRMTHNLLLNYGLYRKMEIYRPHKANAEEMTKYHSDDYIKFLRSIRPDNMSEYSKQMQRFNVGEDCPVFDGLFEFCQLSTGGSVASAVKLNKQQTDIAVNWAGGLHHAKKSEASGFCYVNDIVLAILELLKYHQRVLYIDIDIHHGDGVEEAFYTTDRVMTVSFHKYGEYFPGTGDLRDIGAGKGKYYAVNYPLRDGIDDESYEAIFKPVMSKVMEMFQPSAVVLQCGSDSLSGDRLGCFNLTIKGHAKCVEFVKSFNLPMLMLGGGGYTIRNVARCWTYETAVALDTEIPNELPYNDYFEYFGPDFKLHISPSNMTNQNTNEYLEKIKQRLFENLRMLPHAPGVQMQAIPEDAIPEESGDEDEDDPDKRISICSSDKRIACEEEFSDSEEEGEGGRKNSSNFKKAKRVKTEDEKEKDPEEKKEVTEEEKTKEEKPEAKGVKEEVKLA

Structure (SMILES): C/C=C1\NC(=O)[C@H]2CSSCC/C=C/[C@H](CC(=O)N[C@H](C(C)C)C(=O)N2)OC(=O)CNC1=O
- IC50 (Histone deacetylase 1): 4.7 nM
- IC50 [1]: 859 nM
- Ratio IC50 [2]: 182
- GI50 [3]: 170 nM
- GI50 [4]: 200 nM
- GI50 [5]: 630 nM
- GI50 (MCF7): 190 nM
- GI50 (MDA-MB-231): 53 nM
- GI50 (U-251): 120 nM
- GI50 (SF-268): 110 nM
- GI50 (SF-295): 280 nM
- GI50 (SF-539): 10 nM
- GI50 (SNB-75): 10 nM
- GI50 (SNB-78): 10 nM
- GI50 (HCC 2998): 32 nM
- GI50 (KM12): 45 nM
- GI50 (HT-29): 42 nM
- GI50 (HCT-15): 20000 nM
- GI50 (HCT-116): 26 nM
- GI50 (NCI-H23): 130 nM
- GI50 (NCI-H226): 410 nM
- GI50 (NCI-H522): 10 nM
- GI50 (NCI-H460): 56 nM
- GI50 (A549): 52 nM
- GI50 (DMS-273): 230 nM
- GI50 (DMS-114): 43 nM
- GI50 (LOX IMVI): 25 nM
- GI50 (OVCAR-3): 64 nM
- GI50 (OVCAR-4): 270 nM
- GI50 (OVCAR-5): 49 nM
- GI50 (OVCAR-8): 54 nM
- GI50 (SK-OV-3): 63 nM
- GI50 (RXF 631): 230 nM
- GI50 (ACHN): 460 nM
- GI50 (St-4): 1100 nM
- GI50 (MKN-1): 73 nM
- GI50 (MKN-7): 380 nM
- GI50 (MKN-28): 1400 nM
- GI50 (MKN-45): 1900 nM
- GI50 (MKN-74): 100 nM
- GI50 (DU-145): 39 nM
- GI50 (PC-3): 170 nM
